# Reference: ChEMBL document CHEMBL5303300, “EUbOPEN Chemogenomics Library - Multiplex” (2023)
# Values joined by “and” are separate entries in the source; they are usually repeats but may differ in a detail not shown here. Equal entries are not always repeated.
# System: HEK-293T
# Assay: Multiplex assay against HEK293T
# Type: toxicity, cell-based
# Details: human, number of replicates 2
# How it was run: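 Tubulin, mitochondrial-mass and membrane-permeability phenotypes are per cents of healthy-nucleus cells. Cells were gated by CellPathfinder machine learning into Hoechst high-intensity objects or normal cells, normal cells into healthy, pyknosed or fragmented nuclei, and pyknosed cells into mitotic or apoptotic. Before that, live cells stained at seeding with Hoechst33342, BioTracker Green Microtubule Cytoskeleton Dye, MitoTracker Red and Annexin V Alexa Fluor 680 were imaged on a CQ1 microscope at 37°C and 5% CO2 after compound addition.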
# [1] = 12 h, 1 µM, compound concentration 1 uM
# [2] = 12 h, 10 µM, compound concentration 10 uM
# [3] = 24 h, 1 µM, compound concentration 1 uM
# [4] = 24 h, 10 µM, compound concentration 10 uM
# [5] = 48 h, 1 µM, compound concentration 1 uM
# [6] = 48 h, 10 µM, compound concentration 10 uM
compound,measurement,setting,value
CC1=C(C)C(=O)C(C(CCCCCC(=O)O)c2ccccc2)=C(C)C1=O (stereo not given) [SERATRODAST],Population Apoptotic (%),[1],63% and 56%
same,Population Fragmented Nuclei (%),[1],4% and 5%
same,Population Healthy Nuclei (%),[1],78% and 82%
same,Population Hoechst High Intensity Objects (%),[1],12% and 8%
same,Population Membrane Permeable-Phenotype (%),[1],2% and 0%
same,Population Mitochondria Different-Phenotype (%),[1],18% and 13%
same,Population Mitotic Cells (%),[1],36% and 43%
same,Population Normal (%),[1],87% and 91%
same,Population Pyknosed Nuclei (%),[1],17% and 12%
same,Population Tubulin-Different-Phenotype (%),[1],49% and 39%
same,Total Cell Count,[1],511 and 624
same,Population Apoptotic (%),[2],47% and 51%
same,Population Fragmented Nuclei (%),[2],4% and 5%
same,Population Healthy Nuclei (%),[2],87% and 85%
same,Population Hoechst High Intensity Objects (%),[2],7%
same,Population Membrane Permeable-Phenotype (%),[2],4% and 2%
same,Population Mitochondria Different-Phenotype (%),[2],8% and 11%
same,Population Mitotic Cells (%),[2],52% and 48%
same,Population Normal (%),[2],92%
same,Population Pyknosed Nuclei (%),[2],7% and 9%
same,Population Tubulin-Different-Phenotype (%),[2],39% and 43%
same,Total Cell Count,[2],857 and 708
same,Population Apoptotic (%),[3],52% and 55%
same,Population Fragmented Nuclei (%),[3],6% and 7%
same,Population Healthy Nuclei (%),[3],79% and 81%
same,Population Hoechst High Intensity Objects (%),[3],9%
same,Population Membrane Permeable-Phenotype (%),[3],1%
same,Population Mitochondria Different-Phenotype (%),[3],3%
same,Population Mitotic Cells (%),[3],47% and 44%
same,Population Normal (%),[3],90%
same,Population Pyknosed Nuclei (%),[3],13% and 10%
same,Population Tubulin-Different-Phenotype (%),[3],19% and 16%
same,Total Cell Count,[3],827 and 1038
same,Population Apoptotic (%),[4],28% and 42%
same,Population Fragmented Nuclei (%),[4],8% and 7%
same,Population Healthy Nuclei (%),[4],86%
same,Population Hoechst High Intensity Objects (%),[4],9% and 6%
same,Population Membrane Permeable-Phenotype (%),[4],6% and 3%
same,Population Mitochondria Different-Phenotype (%),[4],3% and 4%
same,Population Mitotic Cells (%),[4],71% and 57%
same,Population Normal (%),[4],90% and 93%
same,Population Pyknosed Nuclei (%),[4],4% and 6%
same,Population Tubulin-Different-Phenotype (%),[4],29% and 35%
same,Total Cell Count,[4],1313 and 975
same,Population Apoptotic (%),[5],22% and 13%
same,Population Fragmented Nuclei (%),[5],15% and 14%
same,Population Healthy Nuclei (%),[5],81% and 83%
same,Population Hoechst High Intensity Objects (%),[5],8%
same,Population Membrane Permeable-Phenotype (%),[5],4% and 5%
same,Population Mitochondria Different-Phenotype (%),[5],1% and 0%
same,Population Mitotic Cells (%),[5],77% and 86%
same,Population Normal (%),[5],91%
same,Population Pyknosed Nuclei (%),[5],3% and 2%
same,Population Tubulin-Different-Phenotype (%),[5],5%
same,Total Cell Count,[5],2229 and 2490
same,Population Apoptotic (%),[6],6% and 13%
same,Population Fragmented Nuclei (%),[6],25% and 16%
same,Population Healthy Nuclei (%),[6],73% and 80%
same,Population Hoechst High Intensity Objects (%),[6],9% and 8%
same,Population Membrane Permeable-Phenotype (%),[6],11% and 5%
same,Population Mitochondria Different-Phenotype (%),[6],0%
same,Population Mitotic Cells (%),[6],93% and 86%
same,Population Normal (%),[6],91%
same,Population Pyknosed Nuclei (%),[6],1% and 2%
same,Population Tubulin-Different-Phenotype (%),[6],15% and 21%
same,Total Cell Count,[6],3510 and 2285
CCOC(=O)Nc1cc(-c2ccc(C)c(NS(C)(=O)=O)c2)nn2c(C)nnc12,Population Apoptotic (%),[2],36% and 38% and 52% and 40%
same,Population Fragmented Nuclei (%),[2],2% and 3%
same,Population Healthy Nuclei (%),[2],78% and 74% and 75% and 79%
same,Population Hoechst High Intensity Objects (%),[2],4% and 3%
same,Population Membrane Permeable-Phenotype (%),[2],5% and 11% and 2%
same,Population Mitochondria Different-Phenotype (%),[2],15% and 28% and 21% and 20%
same,Population Mitotic Cells (%),[2],63% and 61% and 47% and 59%
same,Population Normal (%),[2],95% and 96%
same,Population Pyknosed Nuclei (%),[2],19% and 22% and 21% and 17%
same,Population Tubulin-Different-Phenotype (%),[2],56% and 71% and 58% and 55%
same,Total Cell Count,[2],892 and 664 and 646 and 672
same,Population Apoptotic (%),[4],40% and 25% and 30% and 24%
same,Population Fragmented Nuclei (%),[4],3% and 4% and 2%
same,Population Healthy Nuclei (%),[4],82% and 86% and 84% and 85%
same,Population Hoechst High Intensity Objects (%),[4],5% and 4%
same,Population Membrane Permeable-Phenotype (%),[4],3% and 0% and 1%
same,Population Mitotic Cells (%),[4],59% and 75% and 69%
same,Population Normal (%),[4],94% and 95%
same,Population Pyknosed Nuclei (%),[4],13% and 9% and 12% and 10%
same,Population Tubulin-Different-Phenotype (%),[4],32% [middle of 4 runs]
same,Total Cell Count,[4],755 and 1187 and 821 and 806
same,Population Apoptotic (%),[6],25% and 42% and 30% and 29%
same,Population Fragmented Nuclei (%),[6],9% and 5% and 7% and 6%
same,Population Healthy Nuclei (%),[6],83% and 79% and 80% and 82%
same,Population Hoechst High Intensity Objects (%),[6],5% and 9%
same,Population Membrane Permeable-Phenotype (%),[6],0% and 1%
same,Population Mitotic Cells (%),[6],75% and 57% and 69% and 70%
same,Population Normal (%),[6],94% and 90%
same,Population Pyknosed Nuclei (%),[6],7% and 15% and 11%
same,Total Cell Count,[6],1217 and 690 and 964 and 833
CS(=O)(=O)c1ccc(C(=O)Nc2cccc(COc3cc(F)c(Br)cc3CN3CC[C@H](O)C3)c2)c(Cl)c1.O=CO,Population Apoptotic (%),[1],58% and 54%
same,Population Pyknosed Nuclei (%),[1],13% and 21%
same,Total Cell Count,[1],586 and 531
same,Population Apoptotic (%),[2],57% and 73%
same,Population Mitotic Cells (%),[2],42%
same,Population Pyknosed Nuclei (%),[2],11% and 17%
same,Total Cell Count,[2],505 and 443
same,Population Apoptotic (%),[3],53% and 54%
same,Population Mitotic Cells (%),[3],46%
same,Population Pyknosed Nuclei (%),[3],11% and 10%
same,Total Cell Count,[3],800 and 910
same,Population Apoptotic (%),[4],65% and 73%
same,Population Mitotic Cells (%),[4],34%
same,Population Pyknosed Nuclei (%),[4],16% and 13%
same,Total Cell Count,[4],426 and 549
same,Population Apoptotic (%),[5],18% and 28%
same,Population Mitotic Cells (%),[5],81% and 71%
same,Population Pyknosed Nuclei (%),[5],3% and 4%
same,Total Cell Count,[5],2227 and 1546
same,Population Apoptotic (%),[6],61% and 60%
same,Population Mitotic Cells (%),[6],38% and 39%
same,Population Pyknosed Nuclei (%),[6],10% and 8%
same,Total Cell Count,[6],595 and 738
CN1CCc2cc(Nc3ncc(C(F)(F)F)c(NCc4cc[nH]n4)n3)ccc2C1,Population Apoptotic (%),[1],85% and 72%
same,Population Fragmented Nuclei (%),[1],4% and 3%
same,Population Healthy Nuclei (%),[1],77% and 78%
same,Population Hoechst High Intensity Objects (%),[1],14% and 11%
same,Population Membrane Permeable-Phenotype (%),[1],1%
same,Population Mitochondria Different-Phenotype (%),[1],41% and 47%
same,Population Mitotic Cells (%),[1],14% and 27%
same,Population Normal (%),[1],85% and 88%
same,Population Pyknosed Nuclei (%),[1],17%
same,Population Tubulin-Different-Phenotype (%),[1],35% and 44%
same,Total Cell Count,[1],280 and 291
same,Population Apoptotic (%),[2],64% and 85%
same,Population Fragmented Nuclei (%),[2],5%
same,Population Healthy Nuclei (%),[2],89%
same,Population Hoechst High Intensity Objects (%),[2],10% and 13%
same,Population Membrane Permeable-Phenotype (%),[2],0%
same,Population Mitochondria Different-Phenotype (%),[2],38% and 43%
same,Population Mitotic Cells (%),[2],35% and 14%
same,Population Normal (%),[2],89% and 86%
same,Population Pyknosed Nuclei (%),[2],5%
same,Population Tubulin-Different-Phenotype (%),[2],66% and 70%
same,Total Cell Count,[2],377 and 312
same,Population Apoptotic (%),[3],83% and 72%
same,Population Fragmented Nuclei (%),[3],4% and 5%
same,Population Healthy Nuclei (%),[3],81% and 73%
same,Population Hoechst High Intensity Objects (%),[3],20% and 13%
same,Population Membrane Permeable-Phenotype (%),[3],0%
same,Population Mitochondria Different-Phenotype (%),[3],37% and 43%
same,Population Mitotic Cells (%),[3],16% and 27%
same,Population Normal (%),[3],79% and 86%
same,Population Pyknosed Nuclei (%),[3],14% and 20%
same,Population Tubulin-Different-Phenotype (%),[3],38% and 42%
same,Total Cell Count,[3],267 and 261
same,Population Apoptotic (%),[4],63% and 80%
same,Population Fragmented Nuclei (%),[4],5% and 4%
same,Population Healthy Nuclei (%),[4],87%
same,Population Hoechst High Intensity Objects (%),[4],11% and 13%
same,Population Membrane Permeable-Phenotype (%),[4],1% and 0%
same,Population Mitochondria Different-Phenotype (%),[4],58% and 60%
same,Population Mitotic Cells (%),[4],36% and 20%
same,Population Normal (%),[4],88% and 86%
same,Population Pyknosed Nuclei (%),[4],7% and 8%
same,Population Tubulin-Different-Phenotype (%),[4],73% and 71%
same,Total Cell Count,[4],315 and 284
same,Population Apoptotic (%),[5],80% and 72%
same,Population Fragmented Nuclei (%),[5],7% and 5%
same,Population Healthy Nuclei (%),[5],79%
same,Population Hoechst High Intensity Objects (%),[5],16% and 14%
same,Population Membrane Permeable-Phenotype (%),[5],1%
same,Population Mitochondria Different-Phenotype (%),[5],40% and 36%
same,Population Mitotic Cells (%),[5],19% and 27%
same,Population Normal (%),[5],83% and 85%
same,Population Pyknosed Nuclei (%),[5],13% and 15%
same,Population Tubulin-Different-Phenotype (%),[5],36%
same,Total Cell Count,[5],285 and 307
same,Population Apoptotic (%),[6],46% and 75%
same,Population Fragmented Nuclei (%),[6],3% and 4%
same,Population Healthy Nuclei (%),[6],84% and 82%
same,Population Hoechst High Intensity Objects (%),[6],14% and 18%
same,Population Membrane Permeable-Phenotype (%),[6],0% and 1%
same,Population Mitochondria Different-Phenotype (%),[6],65% and 67%
same,Population Mitotic Cells (%),[6],53% and 25%
same,Population Normal (%),[6],85% and 81%
same,Population Pyknosed Nuclei (%),[6],11% and 12%
same,Population Tubulin-Different-Phenotype (%),[6],71% and 72%
same,Total Cell Count,[6],303 and 280
